Read-outs that look alike come from different tables or passages of the source.

One assay concerns the target T1, CSP3 (Chilo suppressalis, UniProt V9PY40).
T1 sequence (V9PY40 19-126): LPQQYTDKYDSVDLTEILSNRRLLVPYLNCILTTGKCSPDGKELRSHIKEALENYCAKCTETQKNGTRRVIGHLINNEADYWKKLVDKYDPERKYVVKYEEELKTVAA
Type of assay: binding. Particulars: for IC50: read-out: CSP3 IC50, displacement of 1-NPN, ligand 2–30 µM; for activity at 30 µM: pH 7.4, read-out: CSP3 Intensity %; for Ki: read-out: CSP3 Ki, competitive binding with 1-NPN. In short, it runs like this: (§1)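 Mature CSP cDNA in pET-30a(+), expressed in E. coli, purified, His-tag cleaved with enterokinase. […] Competition: 2 µM protein plus 2 µM 1-NPN in 50 mM Tris–HCl, titrated with 1 mM odorant stock to 2–30 µM final. Excitation 337 nm, emission 400–460 nm, three replicates.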

The next assay deals with T2, CSP1 (Chilo suppressalis, UniProt V9PY22).
T2 sequence (V9PY22 18-122): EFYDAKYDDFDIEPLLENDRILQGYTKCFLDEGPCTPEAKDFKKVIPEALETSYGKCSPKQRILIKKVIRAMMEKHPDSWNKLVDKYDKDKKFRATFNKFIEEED
Type of assay: binding. The settings on record: for IC50: read-out: CSP1 IC50, displacement of 1-NPN, ligand 2–30 µM; for Ki: read-out: CSP1 Ki, competitive binding with 1-NPN; for activity at 30 µM: pH 7.4, read-out: CSP1 Intensity %. A digest of the protocol:
as §1

The target in the next assay is CSP2. The format is binding, Chilo suppressalis. Particulars: for IC50: read-out: CSP2 IC50, displacement of 1-NPN, ligand 2–30 µM; for Ki: read-out: CSP2 Ki, competitive binding with 1-NPN.
Another assay deals with adult C. suppressalis. The settings on record: ref Wei et al. 2013, Khuhro et al. 2017a; cited from earlier work.

For `CCCCCCCCCCCC=O` [Laurinaldehyde], the IC50 at CSP3 is more than 30 µM; on CSP1, 11.8 µM; at CSP2, 19.3 µM. For the same compound, the values for the Ki on CSP1, at CSP1 (listed as laurinaldehyde) and on CSP2 were 9.16 µM, not above 10 µM and 16.6 µM, respectively.
Turning to `CCCCCCCCC=O` [1-Nonaldehyde], the activity at 30 µM at CSP3 was 75 ± 2.3%; at CSP1, 74.1%. For the same compound, the IC50 at CSP2 was more than 30 µM.
Regarding `CCCCCCCCCCCCCC(C)=O` [2-Pentadecanone], the activity at 30 µM on CSP3 worked out at 67.6 ± 0.91%. In addition, the activity at 30 µM at CSP1 worked out at 27.9 ± 2.11%. Besides, on CSP2, the IC50 came to 23.6 µM and the Ki was 20.3 µM.
Turning to `CC/C=C\CCOC(C)=O` [Z3-Hexenyl acetate], the IC50 at CSP3, at CSP1 and at CSP2 was more than 30 µM throughout.
For `CCCCCCCCCCCCCCCC(=O)O` [Palmitic acid], the figures for the activity at 30 µM on CSP3 and on CSP1 were more than 100% and 78.2 ± 0.93%, respectively. Further, at CSP2, the IC50 was more than 30 µM.
Turning to `CCCC/C=C\CCCCCCCCCCCC=O` [Z13-Octadecenal], the IC50 at CSP3 was 25.1 µM; at CSP1 it was more than 30 µM; at CSP2, 20 µM. For the same compound, the Ki is 22.5 µM on CSP3 and 17.2 µM on CSP2.
`CCOC(=O)c1ccccc1` [Ethyl benzoates]: the IC50 on CSP3, on CSP1 and on CSP2 was more than 30 µM throughout.
For `CC=CC=CCO` [2,4 hexadienol], the activity at 30 µM at CSP3 amounted to 53.5 ± 1.87%. Moreover, the activity at 30 µM at CSP1 came out at 85.8%. Further, on CSP2, the IC50 came to 18.4 µM and the inhibitory constant (Ki) is 15.8 µM.
For `C=CC(C)=CCC=C(C)C` [Ocimene], the IC50 at CSP3, on CSP1 and at CSP2 was more than 30 µM each time.
With `O=Cc1ccccc1` [Benzaldehyde], the activity at 30 µM at CSP3 was determined as 44.2 ± 3.53%. In addition, the activity at 30 µM on CSP1 turned out to be 34.2 ± 2.35%. Moreover, on CSP2, the concentration for half-maximal inhibition (IC50) was 28.5 µM and the Ki is 24.5 µM.
For the compound `OCc1ccccc1` [Benzyl alcohol], the activity at 30 µM at CSP3 was 84.1 ± 2.96%; at CSP1 it was 67.5 ± 2.24%. The IC50 at CSP2 is more than 30 µM.
Consider `CC/C=C\CCO` [Z3-Hexenol], for which the IC50 at CSP3 was more than 30 µM; on CSP1, more than 30 µM; on CSP2, 20.7 µM. Also, the Ki at CSP2 stood at 17.7 µM.
With `CCCCCC(C)=O` [2-Heptanone], the activity at 30 µM was 82 ± 3.87% at CSP3 and 49.3 ± 1.89% on CSP1. Further, the IC50 at CSP2 is more than 30 µM.
On to `C[C@@H]1CC[C@H]2C(C)(C)[C@H]3C[C@@]12CC[C@@]3(C)O` [(+)-Cedrol], for which the activity at 30 µM at CSP3 amounted to 45.2 ± 1.9%; at CSP1, 47.2 ± 1.16%. Besides, the IC50 at CSP2 turned out to be 10.7 µM. Further, the Ki was 9.22 µM at CSP2 and not above 10 µM at CSP2 (listed as (+)-cedrol).
`CCCCCCCCCCCC(C)=O` [2-Tridecanone]: the activity at 30 µM at CSP3 amounted to 72.8 ± 2.06%. Moreover, the activity at 30 µM at CSP1 was determined as 24.8 ± 1.61%. On CSP2, the IC50 is 24.3 µM and the Ki was 20.9 µM.
Regarding `CCC/C=C/COC(C)=O` [E2-Hexenyl acetate], the IC50 on CSP3, at CSP1 and at CSP2 was more than 30 µM each time.
`CCC/C=C/C=O` [E2-Hexenal]: the IC50 on CSP3, at CSP1 and at CSP2 was more than 30 µM throughout.
As to `CCCCCC/C=C\CCCCCCCC=O` [Z9-Hexadecenal], the IC50 on CSP3 is 9.9 µM; at CSP1, 17.4 µM; on CSP2 it was 11.1 µM. Further, the Ki on CSP3 was 8.86 µM; on CSP1 it was 13.5 µM; on CSP2 it was 9.55 µM.
With `CCCCCCO` [Hexyl alcohol], the values for the activity at 30 µM on CSP3 and on CSP1 were 67.7 ± 3.05% and 64 ± 4.34%, respectively. Besides, the IC50 on CSP2 was more than 30 µM.
As to `CCCCCC(C)O` (stereo not shown) [2-Heptanol], the activity at 30 µM on CSP3 was 91.8 ± 1.7%; on CSP1, 48.9%. Also, the IC50 on CSP2 was determined as 10.8 µM. In addition, the Ki at CSP2 was 9.25 µM; at CSP2 (listed as 2-heptanol), not above 10 µM.
As for `CCCCC/C=C\C/C=C\CCCCCCCC(=O)O` [Linoleic acid], on CSP3, the activity at 30 µM amounted to 89.17 ± 0.88%. Further, the activity at 30 µM at CSP1 came to 55.6 ± 3.45%. In addition, on CSP2, the IC50 is 20.6 µM and the Ki was 17.7 µM.
For `CCCC/C=C\CCCCCCCCCC=O` [Z11-Hexadecenal], the IC50 at CSP3 came out at 6.96 µM; on CSP1, 20.9 µM; at CSP2, 10.3 µM. Also, the Ki on CSP3 was found to be 6.23 µM; on CSP1, 16.2 µM; at CSP2, 8.89 µM.
Consider `CCCCCCCC/C=C\CCCCCCCC(=O)O` [Oleic acid], for which the values for the activity at 30 µM on CSP3 and at CSP1 were 84.7 ± 2.37% and 58.9 ± 2.59%, respectively. The IC50 at CSP2 is more than 30 µM.
`CC/C=C\CCO` [E3-Hexenol]: the IC50 at CSP3, on CSP1 and on CSP2 was more than 30 µM throughout.
As for `CCC/C=C\C=O` [Z2-Hexenal], the IC50 was more than 30 µM at CSP3 and 15.8 µM at CSP1. Besides, the Ki worked out at 12.2 µM at CSP1 and 28.6 µM at CSP2.
As to `CC1=CC[C@H](C(C)C)C=C1` [α-Phellandrene], the figures for the activity at 30 µM at CSP3 and at CSP1 were 95.3 ± 1.58% and 73 ± 2.46%, respectively. Further, at CSP2, the IC50 was more than 30 µM.
In the case of `CCC/C=C/CO` [E2-hexenol], the IC50 on CSP3, at CSP1 and at CSP2 was more than 30 µM in each case.
As to `CCCCCCCCCCCC(=O)O` [Lauric acid], the IC50 on CSP3, at CSP1 and at CSP2 was more than 30 µM in each case.
As to Farnesene, the “binding affinity class for CSP3 (plant volatiles)” value on CSP3 (criteria for plant volatiles) was “did not show high or moderate binding affinity”. Besides, the IC50 on CSP3 is more than 30 µM; on CSP1 it was 27.6 µM; at CSP2, 24 µM. For the same compound, the “binding affinity class for CSP1 (plant volatiles)” value at CSP1 (criteria for plant volatiles) is given as “did not show high or moderate binding affinity”. Besides, the figures for the Ki on CSP1 and at CSP2 were 23.3 µM and 20.4 µM, respectively. Besides, the “electroantennographic (EAG) response” value in the assay with adult C. suppressalis is on record as “significant EAG response”. Besides, at CSP2 (criteria for plant volatiles), the “binding affinity class for CSP2 (plant volatiles)” value is on record as “did not show high or moderate binding affinity”.

What is called IC50 is the point on the concentration scale where inhibition reaches its midpoint. One may read the Ki as a dissociation constant, usually derived from enzyme kinetics or from competition with a known ligand.
